# ChEMBL document CHEMBL1127458, “Synthesis and quantitative structure-activity relationships of anticonvulsant 2,3,6-triaminopyridines” (J Med Chem, 1994)
# Species: Mus musculus
# Test: Effective dosage for inhibition of maximal electroshock stimulated convulsions
# Type: functional
# Procedure, shortened: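 Mice (male Carworth Farms #1), groups of at least eight, were given various doses and tested at the previously determined time of peak effect. Protection was defined as abolition of the hind limb tonic extension component of the seizure. Dosing continued until at least two points lay between 0% and 100% protection. The 50% dose and 95% confidence interval were derived by Finney's method.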
row,SMILES,Log 1/ED50
1,C=CCOC(=O)Nc1ccc(NCc2ccc(F)cc2)nc1N,4.48
2,CCOC(=O)Nc1ccc(NCc2ccc(NC(C)=O)cc2)nc1N.Cl,3.487
3,CC(=O)Nc1ccc(NCc2ccc(F)cc2)nc1N.Cl,3.567
4,Cl.Nc1nc(NCc2ccc(F)cc2)ccc1N1CCOC1=O,4.065
5,CCOC(=O)Nc1ccc(NCc2ccc(C(F)(F)F)cc2)nc1N.Cl,4.146
6,CCOC(=O)Nc1ccc(NCc2ccc(C)cc2C)nc1N.Cl,4.53
7,CCOC(=O)Nc1ccc(NCc2cccc(F)c2)nc1N.Cl,4.297
8,CCOC(=O)Nc1ccc(NC(C)c2ccc(F)cc2)nc1N.Cl (stereo not given),3.938
9,CCOC(=O)Nc1ccc(NCc2ccc(C)c(Cl)c2)nc1N.Cl,4.083
10,CCOC(=O)Nc1ccc(NCc2ccccc2)nc1N.Cl,4.214
11,COC(=O)Nc1ccc(NCc2ccc(F)cc2)nc1N.Cl,4.11
12,CCOC(=O)Nc1ccc(NCc2c(C)cccc2C)nc1N.Cl,5.01
13,Cc1noc(C)c1C(=O)Nc1ccc(NCc2ccc(F)cc2)nc1N.Cl,3.94
14,Cl.Nc1nc(NCc2ccc(Cl)cc2)ccc1NC(=O)Oc1ccccc1,3.507
15,CCOC(=O)Nc1ccc(NCc2ccc(F)cc2)nc1N.Cl,4.13
16,CCOC(=O)Nc1ccc(NCc2ccc(S(N)(=O)=O)cc2)nc1N.Cl,3.572
17,Cl.Nc1nc(NCc2ccc(F)cc2)ccc1NC(=O)OCCCl,4.46
18,CCOC(=O)Nc1ccc(NCc2ccc(Cl)cc2)nc1N.Cl,4.388
19,CCOC(=O)Nc1ccc(NCc2ccccc2O)nc1N.Cl,3.896
20,CCOC(=O)Nc1ccc(NCc2c(C)cc(C)cc2C)nc1N.Cl,5.268
21,Cl.Nc1nc(NCc2ccccc2)ccc1NC(=O)Oc1ccccc1,3.942
22,Cl.Nc1nc(NCc2ccc(F)cc2)ccc1NC(=O)Oc1ccccc1,3.724
23,CCOC(=O)Nc1ccc(NCc2ccc(C(C)=O)cc2)nc1N.Cl,3.831
24,CCOC(=O)Nc1ccc(NCc2ccccc2C)nc1N.Cl,4.872
25,CCOC(=O)Nc1ccc(NCc2ccc(F)cc2F)nc1N.Cl,4.321
